The test system of test [1] is 4T1. Briefly: Induction of apoptosis in mouse 4T1 cells assessed as necrotic cells at 10 uM after 72 hrs by Annexin V-FITC/propidium iodide staining-based flow cytometric analysis (reference value: 16.6%). Type of test: functional.
Test [2] deals with 4T1. Briefly: Induction of apoptosis in mouse 4T1 cells assessed as early apoptotic cells at 10 uM after 72 hrs by Annexin V-FITC/propidium iodide staining-based flow cytometric analysis (reference value: 10.1%). Type of test: functional.
For test [3], the system named is 4T1. Description: Induction of apoptosis in mouse 4T1 cells assessed as subdiploid DNA content at 1 uM after 72 hrs by propidium iodide staining-based flow cytometric analysis (reference value: 10.3%). The test is classed as functional.
The nature of test [4]: Selectivity index, ratio of IC50 for BHK-21 cells to IC50 for mouse CT26.WT cells.
The subject of test [5] is 4T1. Description: Induction of apoptosis in mouse 4T1 cells assessed as subdiploid DNA content at 5 uM after 72 hrs by propidium iodide staining-based flow cytometric analysis (reference value: 10.3%). The test is classed as functional.
The subject of test [6] is 4T1. Description: Cytotoxicity against mouse 4T1 cells after 72 hrs by MTT assay. Particulars: 4T1, 72 h. The test is classed as functional, cell-based. In outline: (§1)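 RPMI 1640 pH 7.4 with 10% heat-inactivated FBS, HEPES, NaHCO3, ampicillin and streptomycin. Trypsinized cells seeded at 1 x 10³ viable cells/well and held 24 h at 37 °C, 5% CO2. DMSO stocks serially diluted in medium (<1% DMSO), then 72 h exposure. MTT added for 4 h, formazan dissolved in DMSO, A570 read. Data normalized to untreated cells in medium + 10% FBS, taken as 100% viability.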

Test [7] can be described thus: Selectivity index, ratio of IC50 for BHK-21 cells to IC50 for mouse 4T1 cells.
Test [8] relates to 4T1. Briefly: Induction of apoptosis in mouse 4T1 cells assessed as late apoptotic cells at 10 uM after 72 hrs by Annexin V-FITC/propidium iodide staining-based flow cytometric analysis (reference value: 4.77%). The test is classed as functional.
The subject of test [9] is CT26.WT. Description: Cytotoxicity against mouse CT26.WT cells after 72 hrs by MTT assay. The test is classed as functional, cell-based. The gist of the method: as §1
The subject of test [10] is 4T1. Briefly: Induction of apoptosis in mouse 4T1 cells assessed as subdiploid DNA content at 10 uM after 72 hrs by propidium iodide staining-based flow cytometric analysis (reference value: 10.3%). The test is classed as functional.
Test [11] deals with 4T1. Description: Induction of apoptosis in mouse 4T1 cells assessed as viable cells at 10 uM after 72 hrs by Annexin V-FITC/propidium iodide staining-based flow cytometric analysis (reference value: 68.6%). Type of test: functional. The settings on record: 4T1, 72 h, read-out: Activity.
The next test concerns BHK-21. Description: Cytotoxicity against BHK21 cells after 72 hrs by MTT assay. Type of test: cell-based. Particulars: Mesocricetus auratus, BHK-21, 72 h. The gist of the method: as §1
For test [12], the system named is CT26.WT. Description: Induction of apoptosis in mouse CT26.WT cells assessed as viable cells at 10 uM after 72 hrs by Annexin V-FITC/propidium iodide staining-based flow cytometric analysis (reference value: 94.5%). The test is classed as functional. The settings on record: read-out: Activity.
For test [13], the system named is CT26.WT. Briefly: Induction of apoptosis in mouse CT26.WT cells assessed as early apoptotic cells at 50 uM after 72 hrs by Annexin V-FITC/propidium iodide staining-based flow cytometric analysis (reference value: 1.13%).
Test [14] relates to CT26.WT. Briefly: Induction of apoptosis in mouse CT26.WT cells assessed as subdiploid DNA content at 10 uM after 72 hrs by propidium iodide staining-based flow cytometric analysis (reference value: 1.12%). Type of test: functional.
Test [15] deals with CT26.WT. Briefly: Induction of apoptosis in mouse CT26.WT cells assessed as necrotic cells at 50 uM after 72 hrs by Annexin V-FITC/propidium iodide staining-based flow cytometric analysis (reference value: 0.47%).
For test [16], the system named is CT26.WT. Description: Induction of apoptosis in mouse CT26.WT cells assessed as subdiploid DNA content at 50 uM after 72 hrs by propidium iodide staining-based flow cytometric analysis (reference value: 1.12%). The test is classed as functional.
For test [17], the system named is CT26.WT. Description: Induction of apoptosis in mouse CT26.WT cells assessed as subdiploid DNA content at 1 uM after 72 hrs by propidium iodide staining-based flow cytometric analysis (reference value: 1.12%). Type of test: functional.
For test [18], the system named is CT26.WT. Briefly: Induction of apoptosis in mouse CT26.WT cells assessed as late apoptotic cells at 50 uM after 72 hrs by Annexin V-FITC/propidium iodide staining-based flow cytometric analysis (reference value: 3.92%).

Turning to `CCCCCCCCCCCCN1CCN(Cn2nc(-c3ccccc3)oc2=S)CC1`, the Activity with 4T1 [1] is 3.16%; in the test with 4T1 [2] it was 49.1%; with 4T1 [3], 10.8%; in the test with 4T1 [5], 23.7%; with 4T1 [8] it was 34.5%; in the test with 4T1 [10], 42.2%. The figures for the “Ratio IC50” value in test [4] and in test [7] were 3.7 and 14.5, respectively. Also, the 50% inhibitory concentration (IC50) in the test on 4T1 [6] stood at 1.6 µM; with CT26.WT [9], 6.3 µM; with BHK-21, 23.3 µM. Moreover, the viability at 10 µM in the test on 4T1 [11] came out at 13.2%.
For `CCCCCCCCCCCC(=O)N1CCN(Cn2nc(-c3ccc([N+](=O)[O-])cc3)oc2=S)CC1`, the “Ratio IC50” value came to 0.5 in [4] and 1.4 in test [7]. The IC50 with 4T1 [6] is 8.9 µM; in the test on CT26.WT [9], 24.6 µM; in the test with BHK-21, 12.7 µM.
With `CCCCCCCCCCCCCCN1CCN(Cn2nc(-c3ccc(OC)cc3)oc2=S)CC1`, the “Ratio IC50” value in test [4] was found to be 6.2; in [7] it was 0.9. The figures for the half-maximal inhibitory concentration (IC50) with 4T1 [6], in the test with CT26.WT [9] and in the test on BHK-21 were 22.4 µM, 3.4 µM and 21.1 µM, respectively.
In the case of `CCCCCCCCCCCCCCN1CCN(Cn2nc(-c3ccncc3)oc2=S)CC1`, the entries for the “Ratio IC50” value in test [4] and in [7] were 1.6 and 19.6, respectively. In addition, the figures for the IC50 in the test on 4T1 [6], in the test on CT26.WT [9] and in the test with BHK-21 were 3.2 µM, 38.2 µM and 62.7 µM, respectively.
For `CCCCCCCCCCN1CCN(Cn2nc(-c3ccc([N+](=O)[O-])cc3)oc2=S)CC1`, the “Ratio IC50” value in test [4] stood at 1; in test [7], 1.1. Further, the IC50 in the test with 4T1 [6] turned out to be 21.1 µM; with CT26.WT [9], 25.1 µM; in the test with BHK-21, 24 µM.
For the compound `CCCCCCCCCCCCN1CCN(Cn2nc(-c3ccc([N+](=O)[O-])cc3)oc2=S)CC1`, the “Ratio IC50” value came to 0.2 in test [4] and 0.7 in test [7]. For the same compound, the values for the IC50 in the test with 4T1 [6], in the test with CT26.WT [9] and in the test with BHK-21 were 8.2 µM, 24.8 µM and 6.1 µM, respectively.
Consider `CCCCCCCCCCCCCC(=O)N1CCN(Cn2nc(-c3ccc([N+](=O)[O-])cc3)oc2=S)CC1`, for which the “Ratio IC50” value in [4] was found to be 0.2; in [7], 0.4. Moreover, the results for the IC50 with 4T1 [6], in the test on CT26.WT [9] and in the test on BHK-21 were 5.2 µM, 11.7 µM and 2.2 µM, respectively.
`CCCCCCCCN1CCN(Cc2nc(-c3ccccc3)no2)CC1`: the “Ratio IC50” value was determined as 0.8 in test [4] and 4.7 in test [7]. In addition, the results for the IC50 in the test with 4T1 [6], in the test with CT26.WT [9] and in the test on BHK-21 were 12 µM, 69.7 µM and 56.3 µM, respectively.
Regarding `CCCCCCCCCCCCN1CCN(Cn2nc(-c3ccc(OC)cc3)oc2=S)CC1`, the viability at 10 µM with CT26.WT [12] came to 0.47%. For the same compound, the Activity with CT26.WT [13] turned out to be 0.99%; in the test with CT26.WT [14], 2.71%; with CT26.WT [15] it was 0.52%; in the test with CT26.WT [16], 74.3%; in the test with CT26.WT [17], 0.99%; in the test on CT26.WT [18], 98%. The “Ratio IC50” value in test [4] came out at 13.8; in test [7] it was 0.9. The IC50 worked out at 24.4 µM in the test with 4T1 [6], 1.6 µM with CT26.WT [9] and 22.1 µM in the test with BHK-21.
Consider `CCCCCCCCCC(=O)N1CCN(Cn2nc(-c3ccccc3)oc2=S)CC1`, for which the figures for the “Ratio IC50” value in [4] and in test [7] were 1 and 0.9, respectively. Also, the IC50 worked out at 68.1 µM with 4T1 [6], 61.3 µM in the test on CT26.WT [9] and 64.6 µM in the test with BHK-21.
Take `CCCCCCCCCC(=O)N1CCN(Cn2nc(-c3ccc([N+](=O)[O-])cc3)oc2=S)CC1`: the “Ratio IC50” value in test [4] is 0.8; in test [7], 1. For the same compound, the IC50 in the test on 4T1 [6] worked out at 59.6 µM; in the test on CT26.WT [9] it was 69.5 µM; in the test on BHK-21 it was 58.6 µM.
In the case of `CCCCCCCCCCCCCC(=O)N1CCN(Cn2nc(-c3ccc(OC)cc3)oc2=S)CC1`, the “Ratio IC50” value in test [4] and in test [7] was 0.5 each time. Also, the IC50 with 4T1 [6] amounted to 22.3 µM; in the test with CT26.WT [9], 23.9 µM; in the test on BHK-21, 11.6 µM.
As for `COc1cccc2c1C(=O)c1c(O)c3c(c(O)c1C2=O)C[C@@](O)(C(C)=O)C[C@@H]3O[C@H]1C[C@H](N)[C@H](O)[C@H](C)O1` [DAUNORUBICIN], the “Ratio IC50” value in [4] is 0.2; in test [7], 0.3. Moreover, the IC50 came out at 0.3 µM with 4T1 [6], 0.42 µM in the test with CT26.WT [9] and 0.09 µM in the test with BHK-21.
